# The source made the active and inactive calls. The rule behind the calls is not given here.
# Tests used:
# [1] = target: T1, D(3) dopamine receptor (Homo sapiens, UniProt P35462); assay: Agonist activity at human D3 dopamine receptor expressed in CHO cells by [35S]GTPgammaS binding assay relative to dopamine; format: functional, cell-based
# Procedure, shortened: (§1)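 [35S]GTPγS binding stimulated in CHO cells expressing human D2 or D3 receptors. […] The D2/D3 ratio is the ratio of the EC50 values. Values are means ± SEM of three to five experiments, each run in triplicate.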
# [2] = tested on: PC-12; assay: Neuroprotective activity against 6-OHDA induce toxicity in rat PC12 cells assessed as cell viability at 30 uM preincubated for 24 hrs followed by 6-OHDA addition for 24 hrs by MTT assay; format: functional; conditions: read-out: Activity
# Procedure, shortened: (§2)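 PC12 cells were pretreated for 24 h across a concentration range (0.1-30 µM or 1-50 µM, depending on compound). A single dose of 75 µM 6-OHDA was then added for a further 24 h. Cell viability was measured by MTT assay.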
# [3] = target: D(3) dopamine receptor (Rattus norvegicus, UniProt P19020); assay: Displacement of [3H]spiperone from rat D3 dopamine receptor expressed in HEK293 cell membranes after 1 hr
# D(3) dopamine receptor (Rattus norvegicus, UniProt P19020), sequence (P19020 whole entry): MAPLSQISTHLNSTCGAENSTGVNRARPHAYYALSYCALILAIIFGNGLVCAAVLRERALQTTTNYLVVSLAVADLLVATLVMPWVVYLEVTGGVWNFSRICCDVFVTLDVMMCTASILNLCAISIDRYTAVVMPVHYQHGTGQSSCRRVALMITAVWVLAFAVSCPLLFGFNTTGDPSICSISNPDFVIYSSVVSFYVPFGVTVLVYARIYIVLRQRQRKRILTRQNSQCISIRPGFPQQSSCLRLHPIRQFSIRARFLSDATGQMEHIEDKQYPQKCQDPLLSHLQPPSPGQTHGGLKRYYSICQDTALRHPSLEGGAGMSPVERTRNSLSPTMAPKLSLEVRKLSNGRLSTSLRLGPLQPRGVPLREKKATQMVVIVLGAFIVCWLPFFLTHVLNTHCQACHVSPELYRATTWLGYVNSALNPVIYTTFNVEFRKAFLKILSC
# [4] = organism: Homo sapiens; assay: Selectivity ratio of EC50 for human D2 dopamine receptor expressed in CHO cells to EC50 for human D3 dopamine receptor expressed in CHO cells; format: cell-based; procedure, shortened: as §1
# [5] = organism: Rattus norvegicus; assay: Selectivity ratio of Ki for rat D2L dopamine receptor expressed in HEK293 cells to Ki for rat D3 dopamine receptor expressed in HEK293 cells; format: cell-based
# [6] = target: T2, D(2) dopamine receptor (Homo sapiens, UniProt P14416); assay: Agonist activity at human D2 dopamine receptor expressed in CHO cells by [35S]GTPgammaS binding assay; format: functional, cell-based
# T2 sequence (P14416 whole entry): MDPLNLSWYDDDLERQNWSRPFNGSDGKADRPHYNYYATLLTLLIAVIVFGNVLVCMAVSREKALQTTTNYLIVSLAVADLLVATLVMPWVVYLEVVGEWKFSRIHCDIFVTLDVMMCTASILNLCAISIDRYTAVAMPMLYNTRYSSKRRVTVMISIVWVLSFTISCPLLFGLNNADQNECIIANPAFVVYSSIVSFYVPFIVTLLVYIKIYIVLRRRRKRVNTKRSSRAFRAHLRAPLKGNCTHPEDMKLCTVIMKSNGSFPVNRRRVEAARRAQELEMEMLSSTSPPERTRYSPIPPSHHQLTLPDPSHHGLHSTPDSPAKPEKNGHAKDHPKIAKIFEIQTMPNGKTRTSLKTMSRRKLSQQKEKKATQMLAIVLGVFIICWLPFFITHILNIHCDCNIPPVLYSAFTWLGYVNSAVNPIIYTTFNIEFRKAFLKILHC
# Procedure, shortened: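 [35S]GTPγS binding stimulated in CHO cells expressing human D2 or D3 receptors. The D2/D3 ratio is the ratio of the EC50 values. Values are means ± SEM of three to five experiments, each run in triplicate.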
# [7] = target: T1, D(3) dopamine receptor; assay: Agonist activity at human D3 dopamine receptor expressed in CHO cells by [35S]GTPgammaS binding assay; format: functional, cell-based
# [8] = target: T2, D(2) dopamine receptor; assay: Agonist activity at human D2 dopamine receptor expressed in CHO cells by [35S]GTPgammaS binding assay relative to dopamine; format: functional, cell-based; procedure, shortened: as §1
# [9] = target: D(2) dopamine receptor (Rattus norvegicus, UniProt P61169); assay: Displacement of [3H]spiperone from rat D2L dopamine receptor expressed in HEK293 cell membranes after 1 hr
# D(2) dopamine receptor (Rattus norvegicus, UniProt P61169), sequence (P61169 whole entry): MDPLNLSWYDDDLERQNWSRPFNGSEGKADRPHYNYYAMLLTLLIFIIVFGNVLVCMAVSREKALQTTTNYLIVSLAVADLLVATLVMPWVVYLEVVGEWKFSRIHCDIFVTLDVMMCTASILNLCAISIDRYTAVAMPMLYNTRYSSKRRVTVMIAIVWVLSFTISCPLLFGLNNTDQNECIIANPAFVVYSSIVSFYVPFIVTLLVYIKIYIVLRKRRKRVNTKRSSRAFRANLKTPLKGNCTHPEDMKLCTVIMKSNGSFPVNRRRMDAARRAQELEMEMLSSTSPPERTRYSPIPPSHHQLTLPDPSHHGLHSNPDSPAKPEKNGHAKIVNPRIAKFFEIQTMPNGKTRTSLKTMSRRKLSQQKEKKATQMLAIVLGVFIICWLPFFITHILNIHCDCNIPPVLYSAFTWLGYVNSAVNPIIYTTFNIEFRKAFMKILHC
# [10] = tested on: PC-12; assay: Neuroprotective activity against 6-OHDA induce toxicity in rat PC12 cells assessed as cell viability preincubated for 24 hrs followed by 6-OHDA addition for 24 hrs by MTT assay; format: functional, cell-based; procedure, shortened: as §2
# [11] = tested on: Rattus norvegicus; assay: Reversal of reserpine-induced hypolocomotion in Sprague-Dawley rat assessed as locomotor stimulation at 10 umol/kg, ip administered 18 hrs post reserpine challenge measured over 6 hrs; format: functional, organism-based
# Procedure, shortened: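 Rats received reserpine 5 mg/kg s.c. The drug was given at 10 µmol/kg i.p. 18 h after reserpine. Horizontal activity (beam interruptions) was recorded in 30-min intervals and compared with reserpine-only controls. n=3 rats per value, mean ± SEM, one-way ANOVA.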
# [12] = target: Alpha-synuclein (Homo sapiens) (UniProt P37840); assay: Inhibition of recombinant alphaSN (unknown origin) fibrillation at 120 uM after 6 days by ThT fluorescence assay
# Procedure, shortened: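 α-Synuclein was shaken for 6 days with or without the drug. Fibrillization was read by ThT fluorescence, normalized to α-synuclein shaken alone at day 6. Drugs were also tested alone in the ThT read-out. Values are means ± SEM of three independent experiments, compared by one-way ANOVA with Tukey post hoc test.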
# [13] = target: Alpha-synuclein (Homo sapiens) (UniProt P37840); assay: Induction of recombinant alphaSN (unknown origin) fibrillation at 120 uM after 6 days by ThT fluorescence assay
# Procedure, shortened: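 Cell-free alpha-synuclein aggregation: SN shaken alone or co-incubated with each drug for 6 days. Fibrillization read by thioflavin T fluorescence and normalized to SN shaken alone for six days. Drugs were also run without SN to check for ThT interference. Means ± SEM of three independent experiments; one-way ANOVA with Tukey's post hoc test.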
# T1 sequence (P35462 whole entry): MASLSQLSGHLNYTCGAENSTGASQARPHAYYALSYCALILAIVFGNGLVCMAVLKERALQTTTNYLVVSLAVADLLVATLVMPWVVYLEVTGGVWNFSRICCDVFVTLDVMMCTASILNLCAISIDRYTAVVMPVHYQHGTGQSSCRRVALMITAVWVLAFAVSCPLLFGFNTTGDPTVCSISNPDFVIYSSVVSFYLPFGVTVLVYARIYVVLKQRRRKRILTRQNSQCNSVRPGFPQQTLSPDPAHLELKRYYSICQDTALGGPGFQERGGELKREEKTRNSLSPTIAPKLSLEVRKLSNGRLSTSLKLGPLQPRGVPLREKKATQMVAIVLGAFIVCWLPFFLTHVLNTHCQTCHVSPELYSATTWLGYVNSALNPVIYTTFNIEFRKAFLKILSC
Emax [1] [%],Ki [3] [nM],EC50 [6] [nM],EC50 [7] [nM],Emax [8] [%],Compound,Ratio Ki [5],other results
87.5,22.3,37.7,20.4,84.3,CCCN(CCC/C=C/c1ccc(O)c(OC)c1)[C@H]1CCc2nc(N)sc2C1,6,viability at 30 µM [2]: 18 to 25%; Ratio EC50 [4]: 1.85; Ki [9]: 123 nM; Activity [10]: Dose-dependent effect
–,4.24,–,–,–,CCCN(CCC/C=C/c1ccc(O)c(OC)c1)C1CCc2nc(N)sc2C1 (racemic),35,Ki [9]: 150 nM
–,0.675,–,–,–,CCCN(CCCCCCc1ccc(O)c(OC)c1)C1CCc2nc(N)sc2C1 (racemic),87,Ki [9]: 58.5 nM
94.4,–,2.09,0.78,96.2,CCCN(CCCCCc1ccc(O)c(OC)c1)[C@H]1CCc2nc(N)sc2C1,43,Ratio EC50 [4]: 2.68
–,–,–,–,–,CCCN(CCC)CCc1cccc2c1CC(=O)N2,–,Activity [11]: Active
90.9,0.78,9.3,1.22,88,CCCN(CCCCCc1cc(O)ccc1O)[C@H]1CCc2nc(N)sc2C1,–,–
–,–,–,–,–,CCCN(CCC/C=C\c1ccc(O)c(OC)c1)C1CCc2nc(N)sc2C1 (racemic),10,–
–,–,–,–,–,CCCN(CCCCCc1ccc(O)c(O)c1)C1CCc2nc(N)sc2C1 (racemic),45,–
90.9,0.493,0.27,0.33,88.8,CCCN(CCCCCc1ccc(O)c(O)c1)[C@H]1CCc2c(O)cccc2C1,9,viability at 30 µM [2]: 18 to 25%; Ratio EC50 [4]: 0.82; inhibition [12]: Active; Ki [9]: 4.67 nM; Activity [10]: Dose-dependent effect
83.4,–,22.9,2.62,97.4,CCCN(CCCCCc1ccc(O)c(O)c1)[C@H]1CCc2nc(N)sc2C1,46,viability at 30 µM [2]: 18 to 25%; Ratio EC50 [4]: 8.74; inhibition [12]: Active; Activity [11]: Active; Activity [10]: Dose-dependent effect
–,–,–,–,–,CCCN(CCCc1ccc(O)c(OC)c1)C1CCc2nc(N)sc2C1 (racemic),153,–
–,–,–,–,–,CCCN(C/C=C/c1ccc(O)c(OC)c1)C1CCc2nc(N)sc2C1 (configuration not stated),119,–
–,–,–,–,–,CCCN(CCC)C1CCc2c(O)cccc2C1 (configuration not stated),–,Activity [13]: Active
–,3.62,–,–,–,CCCN(CCCCCc1ccc(O)c(OC)c1)C1CCc2nc(N)sc2C1 (racemic),48,–
–,–,–,–,–,CCCN[C@H]1CCc2nc(N)sc2C1,–,Activity [13]: Active
